CSN deneddyl inh = inhibitors of CSN-mediated cullin deneddylation, primary screen, biochemical, fluorescence polarization, uHTS; COP9 signalosome complex subunit 5 (Homo sapiens), Q92905; Purified CSN, SCF-Nedd8-OG deneddylation; inhibition, % at 12.5 µM; 0.38% of 360,000 active; AID 651999, 2013;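 active = pattern-corrected inhibition above about 35%, with an unprinted fluorescence ratio check between 0.5 and 1.5, limit read from the data, passing the limit was not always enough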;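 note: 0% = enzyme with substrate and 100% = substrate without enzyme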
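Schedule: reaction 90 min, room temperature / Assay system: HEK293T-derived human Csn5 enzyme / Input: Csn5 at 0.24 nM final / Measure: inhibition of Csn5 cleavage, % / Control set: substrate-only high control, full reaction low control / Technique: fluorescence polarization of the substrate / Buffer or medium: Tris/NaCl/DTT buffer, pH 7.5 / Reagent: SCFSkp2-Nedd8OG substrate at 10 nM final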
TPT1 inhibitor = Candida albicans TPT1 enzyme inhibitors, primary screen, biochemical, fluorescence polarization; inhibition, % at 5 µM; 0.81% of 300,000 active; AID 1962, 2009; recombinant caTPT1, FP RNA substrate dephosphorylation;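 active = inhibition above the mean of all tested compounds plus 3 SD, set per screening campaign, cut at about 24% in these data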;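 note: plate controls were DMSO alone for no effect and ferristatin control at 100 nM for full effect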
HNF4A DNA FP = change in binding of human HNF4A to DNA, primary screen, biochemical, fluorescence polarization, FITC-DNA; Hepatocyte nuclear factor 4-alpha (Homo sapiens), P41235; 1 h; activity change, % at 10 µM; 0.3% of 360,000 active; in the data active = activity change above about 30%, passing the limit was not always enough
Target sequence (P41235 whole entry, looked up): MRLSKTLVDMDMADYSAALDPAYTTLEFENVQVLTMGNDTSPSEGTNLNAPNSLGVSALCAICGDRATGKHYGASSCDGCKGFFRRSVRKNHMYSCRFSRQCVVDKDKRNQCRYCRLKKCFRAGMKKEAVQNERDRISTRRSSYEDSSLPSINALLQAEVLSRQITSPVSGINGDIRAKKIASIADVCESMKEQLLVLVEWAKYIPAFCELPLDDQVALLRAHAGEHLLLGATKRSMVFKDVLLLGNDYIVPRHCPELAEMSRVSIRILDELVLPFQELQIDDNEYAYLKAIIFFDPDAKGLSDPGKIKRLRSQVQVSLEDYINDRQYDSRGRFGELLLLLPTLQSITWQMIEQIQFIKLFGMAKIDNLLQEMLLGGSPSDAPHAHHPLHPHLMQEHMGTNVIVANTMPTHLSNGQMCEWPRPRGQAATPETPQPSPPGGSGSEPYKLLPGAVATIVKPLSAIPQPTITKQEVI
Rtt109 Vps75 = inhibitors of C. albicans Rtt109/Vps75 HAT, primary screen, biochemical, ThioGlo CoA-SH fluorescence, plate reader; Histone acetyltransferase RTT109 (Candida albicans (strain SC5314 / ATCC MYA-2876)), …; purified Rtt109/Vps75, 4 h; inhibition, % at 34.9 µM; 0.16% of 330,000 active; AID 540336, 2011;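 active = inhibition of at least 50% in every replicate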
Numbers without * were called inactive; ! = not confirmed by another sample. The list is not random: actives were taken first. Their share in the collection is about 1.2%.

CC1(C)N=C(N)N=C(N)N1c1ccc(OCCCOc2ccccc2)c(Cl)c1 was read as CSN deneddyl inh 2.0, TPT1 inhibitor -0.3, HNF4A DNA FP 49.9* and Rtt109 Vps75 -8.8.
Cc1ccc(/C=c2/sc3nnc(-c4ccccc4Cl)n3c2=O)o1 was read as CSN deneddyl inh 16.0, TPT1 inhibitor 8.9, HNF4A DNA FP 6.4 and Rtt109 Vps75 12.7.
`CCOC(=O)C(=Cc1cc(=O)c(OC)co1)C(=O)OCC` gave CSN deneddyl inh -2.2, HNF4A DNA FP -0.9 and Rtt109 Vps75 77.8*.
For N=c1n(Cc2ccccc2Cl)c2ccccc2n1CC(O)c1ccco1 (centres undefined) the results were CSN deneddyl inh -1.2, TPT1 inhibitor 5.7, HNF4A DNA FP 61.1* and Rtt109 Vps75 -10.6.
Screening Cc1ccc(C)c(S(=O)(=O)N2CCCC2CNC(=O)C(=O)NCC2CCCO2)c1 (centres undefined) returned CSN deneddyl inh 4.6, TPT1 inhibitor -2.3, HNF4A DNA FP 33.9* and Rtt109 Vps75 -6.8.
For Cc1cccc(C)c1N=Cc1c(O)n(-c2nccs2)c(=O)c2ccccc12 the results were CSN deneddyl inh -7.1, TPT1 inhibitor 1.1, HNF4A DNA FP 1.0 and Rtt109 Vps75 9.8.
NNC(=O)C1CC(O)CN1S(=O)(=O)c1ccc2ccccc2c1 (centres undefined) was read as CSN deneddyl inh -6.7, HNF4A DNA FP 0.9 and Rtt109 Vps75 3.7.
`COc1cc(NS(=O)(=O)c2ccc(Br)cc2)c(OC)cc1NC(=O)c1ccco1` gave CSN deneddyl inh 6.8, TPT1 inhibitor 4.7, HNF4A DNA FP 68.0* and Rtt109 Vps75 10.3.
`O=C(O)CN1C(=O)/C(=C/C=C/c2ccccc2)SC1=S` gave CSN deneddyl inh 9.7, TPT1 inhibitor 0.2 and HNF4A DNA FP 1.6.
O=C(O)c1ccc(/C=C/c2ccc3cccc(O)c3n2)cc1 was read as CSN deneddyl inh 19.9, HNF4A DNA FP -6.1 and Rtt109 Vps75 -3.0.
CC(=O)OCC1=C(C(=O)O)N2C(=O)[C@@H](NC(=O)Cc3ccccc3)[C@H]2SC1 was read as CSN deneddyl inh 5.5, HNF4A DNA FP -3.1 and Rtt109 Vps75 -1.9.
Screening CC(C)(C)c1cc(N)n2nc(C(C)(C)C)cc2n1 returned CSN deneddyl inh -1.5, TPT1 inhibitor 0.6, HNF4A DNA FP 1.2 and Rtt109 Vps75 52.7*.
For COc1ccc(C(=O)N2CCN(c3ncccn3)CC2)cc1[N+](=O)[O-] the results were CSN deneddyl inh -0.7, TPT1 inhibitor 1.4, HNF4A DNA FP -2.2 and Rtt109 Vps75 17.2.
COC(=O)c1c(C)[nH]c(O)c1C=Nc1ccc(C(C)C)cc1 was read as CSN deneddyl inh 53.2*, TPT1 inhibitor 8.9, HNF4A DNA FP 2.9 and Rtt109 Vps75 1.1.
O=c1nc2s/c(=C\c3ccco3)c(=O)n2nc1Cc1ccc(F)cc1 was read as CSN deneddyl inh 0.5, TPT1 inhibitor 3.2, HNF4A DNA FP -0.9 and Rtt109 Vps75 7.6.
Screening CCN1CCN(C(=O)c2ccc3c(=O)n(CCc4ccccc4)c(=O)[nH]c3c2)CC1 returned CSN deneddyl inh -3.8, TPT1 inhibitor -0.6, HNF4A DNA FP 2.1 and Rtt109 Vps75 7.5.
COc1cc(C2NC(=O)C(C#N)=C(S)N2c2ccccc2)ccc1OC(C)C (centres undefined) was read as CSN deneddyl inh -2.4, TPT1 inhibitor -3.2, HNF4A DNA FP 3.3 and Rtt109 Vps75 121.6*.
Screening O=Cc1cc2cc3c(cc2nc1Cl)OCCO3 returned TPT1 inhibitor -3.2.
For O=C(NNc1nc2c(F)cccc2s1)C1=COCCO1 the results were CSN deneddyl inh 7.0, TPT1 inhibitor -2.4, HNF4A DNA FP 1.7 and Rtt109 Vps75 -0.2.
Screening COc1ccc(/C=N/NC(=O)CNC(=O)c2ccncc2)cc1OC returned CSN deneddyl inh -0.5, TPT1 inhibitor 1.6, HNF4A DNA FP -0.1 and Rtt109 Vps75 -7.4.
C=CCNC(=O)c1ccccc1NC(=O)C1CC(=O)N(C(C)C)C1 (centres undefined) was read as CSN deneddyl inh -1.2, TPT1 inhibitor -1.4, HNF4A DNA FP 2.8 and Rtt109 Vps75 -1.0.
Screening Cc1ccccc1N/N=C/c1sc(=O)n(Cc2cccc(C(=O)O)c2)c1Cl returned CSN deneddyl inh 8.0, TPT1 inhibitor 3.1, HNF4A DNA FP -1.6 and Rtt109 Vps75 1.2.
For COc1cccc2c1Oc1ncccc1N(C(=O)CCC(=O)NCc1ccc(F)cc1)C2 the results were CSN deneddyl inh 2.7, TPT1 inhibitor -3.4, HNF4A DNA FP -1.2 and Rtt109 Vps75 51.0*.
For O=C(Nc1cccc(Cl)c1)c1cc2c(=O)n3ccccc3nc2s1 the results were CSN deneddyl inh -1.9, TPT1 inhibitor 1.3, HNF4A DNA FP 1.6 and Rtt109 Vps75 -5.0.
Screening Cc1cc(/C=C(\C#N)C(=O)N2CCOCC2)c(C)n1C1CCCC1 returned CSN deneddyl inh 110.0*, TPT1 inhibitor -0.6, HNF4A DNA FP 7.0 and Rtt109 Vps75 -2.4.
COc1ccc(C2NC(=O)C(C#N)=C(S)N2c2ccccc2)cc1OC (centres undefined) was read as CSN deneddyl inh -0.6, TPT1 inhibitor -3.0, HNF4A DNA FP -0.7 and Rtt109 Vps75 -5.9.
CC1CCC(NC(=O)CCNC(=O)c2ccc(Br)cc2)CC1 (centres undefined) was read as CSN deneddyl inh 1.9, TPT1 inhibitor -2.4, HNF4A DNA FP 3.2 and Rtt109 Vps75 -6.7.
`CCOC(=O)N1CCN(S(=O)(=O)c2c[nH]c(C(=O)OC)c2)CC1` gave CSN deneddyl inh -1.9, TPT1 inhibitor -4.9, HNF4A DNA FP 1.1 and Rtt109 Vps75 -6.7.
`Cn1cnnc1SCC(=O)Nc1sc2c(c1C(N)=O)CCC2` gave CSN deneddyl inh 49.7*, TPT1 inhibitor 23.8, HNF4A DNA FP -18.9 and Rtt109 Vps75 2.7.
Cc1cc(=O)oc(C)c1C(=O)n1nc(C)c2c1C[C@@H]1[C@H]2C1(C)C was read as CSN deneddyl inh 2.7, TPT1 inhibitor -4.3, HNF4A DNA FP 52.1* and Rtt109 Vps75 -24.4.
Cc1ccc(C(c2cc(Cl)c3cccnc3c2O)N2CCN(C)CC2)cc1 (centres undefined) was read as CSN deneddyl inh -1.9, TPT1 inhibitor 1.2, HNF4A DNA FP 2.1 and Rtt109 Vps75 12.8.
Screening COc1ccccc1-n1cnnc1SCC(=O)Nc1cccc(S(N)(=O)=O)c1 returned CSN deneddyl inh 2.2, TPT1 inhibitor -1.0, HNF4A DNA FP -1.7 and Rtt109 Vps75 -0.8.
For O=C1NC(=S)SC1=Cc1cc(Br)ccc1O the results were CSN deneddyl inh 31.4, HNF4A DNA FP 79.8* and Rtt109 Vps75 -4.5.
`CCCCCCCCCCOC(=O)Cn1c(COc2ccccc2)[n+](C)c2ccccc21` gave CSN deneddyl inh 2.4, TPT1 inhibitor -5.4, HNF4A DNA FP 7.3 and Rtt109 Vps75 -5.0.
`CCCCCCCCCCOC(=O)Cn1c(COc2ccc(OC)cc2)[n+](C)c2ccccc21` gave CSN deneddyl inh 2.9, TPT1 inhibitor 2.6, HNF4A DNA FP 6.3 and Rtt109 Vps75 83.9*!.
For Cc1csc(SCC(=O)Nc2cccc(S(=O)(=O)N3CCCC3)c2)n1 the results were CSN deneddyl inh 106.5*, TPT1 inhibitor 2.1, HNF4A DNA FP -2.8 and Rtt109 Vps75 1.6.
